{
  "source": "ChEMBL document CHEMBL3526126",
  "about": "“Amide hydrolysis of a novel chemical series of microsomal prostaglandin E synthase-1 inhibitors induces kidney toxicity in the rat” (Drug Metab Dispos, 2013)",
  "key": {"[1]": {"assay": "Effect on rat mPGES-1"}, "[2]": {"assay": "Drug metabolism in freshly prepared human hepatocytes assessed as amide hydrolysis at 1 to 10 uM by LC-MS analysis", "assay_type": "ADME, cell-based, Hepatocyte", "summary_of_the_method": "(§1)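 Hepatocytes at 1 × 10^6 cells/ml in William's medium incubated at 37°C with gentle shaking under 5% CO2. Substrate was at […]. Metabolites were analysed by LC-MS.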"}, "[3]": {"tested_on": "Rattus norvegicus", "assay": "Drug metabolism in Wistar Hannover rat assessed as formation of 4-(phenylethynyl)benzoic acid metabolite conjugated with mono-oxidized metabolite in plasma at 500 umol/kg, po qd administered for 7 days measured on day 7 by LC-MS analysis", "assay_type": "ADME, organism-based", "conditions": "in vivo, 168 h; call rule not given here"}, "[4]": {"assay": "Drug metabolism in Sprague-Dawley rat hepatocytes assessed as formation of benzene-1,2-disulfonamide metabolite M1 at 1 to 10 uM by LC-MS analysis", "assay_type": "ADME, cell-based, Hepatocyte", "summary_of_the_method": "as §1"}, "[5]": {"assay": "Drug metabolism in Sprague-Dawley rat hepatocytes assessed as formation of 4-(phenylethynyl)benzoic acid metabolite hyd at 1 to 10 uM by LC-MS analysis", "assay_type": "ADME, cell-based, Hepatocyte", "summary_of_the_method": "as §1"}, "[6]": {"assay": "Cmax in Sprague-Dawley rat at 1000 umol/kg, po qd administered for 7 days measured on day 7", "assay_type": "ADME, organism-based", "design": "dose 1000 umol/kg, route oral", "conditions": "in vivo", "summary_of_the_method": "(§2)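 Toxicity study 2: 2 female satellite rats per dose group. Dosing was once daily by oral gavage (10 ml/kg) for 7 days. Tail-vein EDTA blood was taken at 2, 4, 6, 7 and 24 h on day 1 and on day 7, then chilled and centrifuged to plasma. Parent and M1 were quantified by LC-MS/MS, with M1 measured in negative electrospray mode.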"}, "[7]": {"tested_on": "Rattus norvegicus", "assay": "Toxicity in Wistar Hannover rat kidney assessed as hemorrhage in renal pelvis at 1000 umol/kg, po qd administered for 7 days measured after day 8 by hematoxylin/eosin staining-based light microscopic analysis", "assay_type": "organism-based", "conditions": "in vivo, 168 h", "summary_of_the_method": "(§3)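 Wistar Hannover rats, about 8 weeks old, were gavaged once daily (10 ml/kg) for 7 days. One day after the last dose they were killed by carotid exsanguination under isoflurane/oxygen. Kidneys were fixed in buffered formalin, embedded in paraffin, sectioned, stained with hematoxylin and eosin, and examined by light microscopy.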"}, "[8]": {"tested_on": "Rattus norvegicus", "assay": "Toxicity in Wistar Hannover rat kidney assessed as papillitis at 1000 umol/kg, po qd administered for 7 days measured after day 8 by hematoxylin/eosin staining-based light microscopic analysis", "assay_type": "organism-based", "conditions": "in vivo, 168 h", "summary_of_the_method": "as §3"}, "[9]": {"tested_on": "Rattus norvegicus", "assay": "Toxicity in Wistar Hannover rat kidney assessed as increase in organ weight at 1000 umol/kg, po qd administered for 7 days measured on day 7 by necroscopic analysis", "assay_type": "organism-based", "conditions": "in vivo, 168 h"}, "[10]": {"assay": "AUC (0 to 24 hrs) in female Wistar Hannover rat at 1000 umol/kg, po qd measured on day 1", "conditions": "plasma"}, "[11]": {"tested_on": "Rattus norvegicus", "assay": "Toxicity in Wistar Hannover rat kidney assessed as dilated tubules with hypertrophic nuclei and cytoplasm at 1000 umol/kg, po qd administered for 7 days measured on day 7 by necroscopic analysis", "assay_type": "organism-based", "conditions": "in vivo, 168 h"}, "[12]": {"assay": "AUC (0 to 24 hrs) in Sprague-Dawley rat at 1000 umol/kg, po qd administered for 7 days measured on day 7", "assay_type": "ADME, organism-based", "design": "time < 24 hr, dose 1000 umol/kg, route oral", "conditions": "plasma", "summary_of_the_method": "as §2"}, "[13]": {"tested_on": "Rattus norvegicus", "assay": "Drug metabolism in Wistar Hannover rat assessed as formation of oxidized and sulfate-conjugated metabolite in plasma at 500 umol/kg, po qd administered for 7 days measured on day 7 by LC-MS analysis", "assay_type": "ADME, organism-based", "conditions": "in vivo, 168 h"}, "[14]": {"tested_on": "Rattus norvegicus", "assay": "Toxicity in Wistar Hannover rat kidney assessed as transitional cell hyperplasia at 1000 umol/kg, po qd administered for 7 days measured after day 8 by hematoxylin/eosin staining-based light microscopic analysis", "assay_type": "organism-based", "conditions": "in vivo, 168 h", "summary_of_the_method": "as §3"}, "[15]": {"tested_on": "Rattus norvegicus", "assay": "Toxicity in Wistar Hannover rat kidney assessed as presence of dilated tubules mixed with basophils at 1000 umol/kg, po qd administered for 7 days measured on day 7 by necroscopic analysis", "assay_type": "organism-based", "conditions": "in vivo, 168 h"}, "[16]": {"assay": "Cmax in Wistar Hannover rat at 1000 umol/kg, po qd measured on day 1", "conditions": "in vivo"}, "[17]": {"tested_on": "Rattus norvegicus", "assay": "Drug metabolism in Wistar Hannover rat assessed as formation of 4-(phenylethynyl)benzoic acid conjugated with mono-oxidized and sulfate conjugated matabolite in plasma at 500 umol/kg, po qd administered for 7 days measured on day 7 by LC-MS analysis", "assay_type": "ADME, organism-based", "conditions": "in vivo, 168 h"}, "[18]": {"assay": "AUC (0 to 24 hrs) in female Wistar Hannover rat at 500 umol/kg, po qd measured on day 1", "conditions": "plasma"}, "[19]": {"assay": "Cmax in male Wistar Hannover rat at 1000 umol/kg, po qd measured on day 1", "conditions": "in vivo"}, "[20]": {"assay": "Drug metabolism in Beagle dog hepatocytes assessed as amide hydrolysis at 1 to 10 uM by LC-MS analysis", "assay_type": "ADME, cell-based, Canis lupus familiaris, Hepatocyte", "summary_of_the_method": "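Cryopreserved male Beagle dog hepatocytes at 1 × 10^6 cells/ml in William's medium, shaken gently at 37°C under 5% CO2. Substrate was tested at two concentrations (1 and 10). Metabolites, including amide-hydrolysis products, were analysed by LC-MS.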"}, "[21]": {"assay": "AUC (0 to 24 hrs) in male Wistar Hannover rat at 500 umol/kg, po qd measured on day 1", "conditions": "plasma"}, "[22]": {"tested_on": "Rattus norvegicus", "assay": "Toxicity in Wistar Hannover rat kidney assessed as increase in plasma creatinine level at 1000 umol/kg, po qd administered for 7 days measured on day 7", "assay_type": "organism-based", "conditions": "in vivo, 168 h", "summary_of_the_method": "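Wistar Hannover rats, about 8 weeks old, were acclimatized about 2 weeks and randomized by body weight. Dosing was by oral gavage (10 ml/kg) once daily for 7 days, with vehicle controls. At the end of dosing, plasma (lithium heparin) was taken from the orbital plexus under isoflurane/oxygen anaesthesia, and urea and creatinine were measured.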"}, "[23]": {"tested_on": "Rattus norvegicus", "assay": "Toxicity in Wistar Hannover rat kidney assessed as multiple pyogranuloma in renal pelvis at 1000 umol/kg, po qd administered for 7 days measured after day 8 by hematoxylin/eosin staining-based light microscopic analysis", "assay_type": "organism-based", "conditions": "in vivo, 168 h", "summary_of_the_method": "as §3"}, "[24]": {"tested_on": "Rattus norvegicus", "assay": "Drug metabolism in Wistar Hannover rat assessed as formation of [14C]-4-(phenylethynyl)benzoic acid metabolite hyd in plasma at 500 umol/kg, po qd administered for 7 days measured on day 7 by radio monitoring method", "assay_type": "ADME, organism-based", "conditions": "in vivo, 168 h"}, "[25]": {"assay": "Cmax in female Wistar Hannover rat at 500 umol/kg, po qd administered for 7 days measured on day 7", "conditions": "in vivo"}, "[26]": {"tested_on": "Rattus norvegicus", "assay": "Toxicity in Wistar Hannover rat kidney assessed as inflammation in renal pelvis at 1000 umol/kg, po qd administered for 7 days measured after day 8 by hematoxylin/eosin staining-based light microscopic analysis", "assay_type": "organism-based", "conditions": "in vivo, 168 h", "summary_of_the_method": "as §3"}, "[27]": {"assay": "Drug metabolism in Sprague-Dawley rat hepatocytes assessed as formation of 4-(phenylethynyl)benzoic acid metabolite hyd at 1 to 10 uM by radio monitoring method", "assay_type": "ADME, cell-based, Hepatocyte", "summary_of_the_method": "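Hepatocytes at 1 × 10^6 cells/ml in William's medium were incubated at 37°C with gentle shaking under 5% CO2, with substrate at […]. Separation was on an Atlantis T3 column (100 × 4.6 mm) at 1 ml/min, split 1:20 to the ion source and a flow scintillation monitor. Scintillation cocktail was added at 4 ml/min through a 0.5 ml flow cell.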"}, "[28]": {"assay": "Cmax in female Wistar Hannover rat at 500 umol/kg, po qd measured on day 1", "conditions": "in vivo"}, "[29]": {"assay": "AUC (0 to 24 hrs) in female Wistar Hannover rat at 500 umol/kg, po qd administered for 7 days measured on day 7", "conditions": "plasma"}},
  "data": [
    {"smiles": "NS(=O)(=O)c1ccccc1S(=O)(=O)NC(=O)c1ccc(C#Cc2ccccc2)cc1", "values": [
      {"measurement": "Activity", "setting": "[1]", "value": "Not Active"},
      {"measurement": "Drug metabolism", "setting": "[2]", "value": "metabolite_not_detected"},
      {"measurement": "Drug metabolism", "setting": "[3]", "value": "metabolite_detected"},
      {"measurement": "Drug metabolism", "setting": "[4]", "value": "metabolite_not_detected"},
      {"measurement": "Drug metabolism", "setting": "[5]", "value": "metabolite_detected"},
      {"measurement": "Cmax", "setting": "[6]", "value": 95, "unit": "µM"},
      {"measurement": "Activity", "setting": "[7]", "value": "Toxic"},
      {"measurement": "Activity", "setting": "[8]", "value": "Toxic"},
      {"measurement": "Activity", "setting": "[9]", "value": "Toxic"},
      {"measurement": "AUC(0-t) at 24 h", "setting": "[10]", "value": 1020, "unit": "µM·h"},
      {"measurement": "Activity", "setting": "[11]", "value": "Toxic"},
      {"measurement": "AUC at 24 h", "setting": "[12]", "value": 990, "unit": "µM·h"},
      {"measurement": "Drug metabolism", "setting": "[13]", "value": "metabolite_detected"},
      {"measurement": "Activity", "setting": "[14]", "value": "Toxic"},
      {"measurement": "Activity", "setting": "[15]", "value": "Toxic"},
      {"measurement": "Cmax", "setting": "[16]", "value": 105, "unit": "µM"},
      {"measurement": "Drug metabolism", "setting": "[17]", "value": "metabolite_detected"},
      {"measurement": "AUC(0-t) at 24 h", "setting": "[18]", "value": 450, "unit": "µM·h"},
      {"measurement": "Cmax", "setting": "[19]", "value": 46, "unit": "µM"},
      {"measurement": "Drug metabolism", "setting": "[20]", "value": "metabolite_not_detected"},
      {"measurement": "AUC(0-t) at 24 h", "setting": "[21]", "value": 840, "unit": "µM·h"},
      {"measurement": "Activity", "setting": "[22]", "value": "Toxic"},
      {"measurement": "Activity", "setting": "[23]", "value": "Toxic"},
      {"measurement": "Drug metabolism", "setting": "[24]", "value": "metabolite_detected"},
      {"measurement": "Cmax", "setting": "[25]", "value": 39, "unit": "µM"},
      {"measurement": "Activity", "setting": "[26]", "value": "Toxic"},
      {"measurement": "Drug metabolism", "setting": "[27]", "value": "metabolite_detected"},
      {"measurement": "Cmax", "setting": "[28]", "value": 38, "unit": "µM"},
      {"measurement": "AUC at 24 h", "setting": "[29]", "value": 430, "unit": "µM·h"}
    ]}
  ]
}
